CAL PDZ FP-1: blocks peptide binding to the human CAL PDZ domain; Q9HD26; purified CAL PDZ, TMR-peptide fluorescence polarization, 1 h; inhibition, % at 24.9 µM; 300,000 compounds, 0.92% hits;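 active = mean inhibition of at least 30% with at least half of replicates also reaching 30%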
DDE Tn7 FP inh: disrupts Tn7 cyclic peptide binding to fibrin D-Dimer-E complex; inhibition, % at 8.3 µM; P02675; FP displacement of FITC-Tn7 peptide from fibrin DD(E); 0% = median of compound wells per plate; 370,000 compounds, 0.13% hits;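 active = inhibition above the mean of compounds falling within the control limits plus 3 SD of them, cut at about 14% in these data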
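Test system: human clot-derived fibrin DD(E) complex / Quantity: 2 µM final DD(E) protein / Incubation: 10 min plus 3 h, room temperature / Measured by: fluorescence polarization / Benchmarks: high control of 10 µM Aha-Tn7 peptide / Replicates: singlicate testing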
DDE Tn6 FP inh: disrupts Tn6 cyclic peptide binding to fibrin D-Dimer-E complex. P02675. AID 720509. inhibition, % at 8.3 µM. Fibrin DD(E) TRITC-Tn6 fluorescence polarization displacement. 370,000 compounds, 0.21% hits;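 active = inhibition above a per-campaign cutoff: mean of compounds within control limits plus 3 SD, cut at about 15% in these data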
CAL PDZ FP-2: inhibitors of human CAL PDZ peptide binding; purified CAL PDZ, TMR-peptide fluorescence polarization, 1 h; Q9HD26; inhibition, % at 20 µM; 330,000 compounds, 0.02% hits;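 active = highest replicate inhibition of at least 40%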
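Material: tagged CAL PDZ domain; buffer or medium: 25 mM sodium phosphate pH 7.4, 150 mM NaCl, TCEP, IgG, Thesit; compound dosing: single point, 20 µM; schedule: 1 h incubation at room temperature before polarization reading; measured by: FP readout, S and P plane fluorescence; read-out basis: percent inhibition from loss of millipolarization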
GRK2 aptamer HTS: inhibitors of human GRK2 displacing RNA aptamer; P25098; bead flow cytometry, FAM-aptamer displacement from GRK2; inhibition of aptamer binding, % at 10 µM; 330,000 compounds, 0.59% hits; AID 488847;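 active = inhibition of aptamer binding above 40%, roughly 3 SD of noise, on plates passing a quality check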;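 note: median bead fluorescence of bound FAM aptamer so fluorescent compounds give negative values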
Target sequence (P25098 whole entry, looked up): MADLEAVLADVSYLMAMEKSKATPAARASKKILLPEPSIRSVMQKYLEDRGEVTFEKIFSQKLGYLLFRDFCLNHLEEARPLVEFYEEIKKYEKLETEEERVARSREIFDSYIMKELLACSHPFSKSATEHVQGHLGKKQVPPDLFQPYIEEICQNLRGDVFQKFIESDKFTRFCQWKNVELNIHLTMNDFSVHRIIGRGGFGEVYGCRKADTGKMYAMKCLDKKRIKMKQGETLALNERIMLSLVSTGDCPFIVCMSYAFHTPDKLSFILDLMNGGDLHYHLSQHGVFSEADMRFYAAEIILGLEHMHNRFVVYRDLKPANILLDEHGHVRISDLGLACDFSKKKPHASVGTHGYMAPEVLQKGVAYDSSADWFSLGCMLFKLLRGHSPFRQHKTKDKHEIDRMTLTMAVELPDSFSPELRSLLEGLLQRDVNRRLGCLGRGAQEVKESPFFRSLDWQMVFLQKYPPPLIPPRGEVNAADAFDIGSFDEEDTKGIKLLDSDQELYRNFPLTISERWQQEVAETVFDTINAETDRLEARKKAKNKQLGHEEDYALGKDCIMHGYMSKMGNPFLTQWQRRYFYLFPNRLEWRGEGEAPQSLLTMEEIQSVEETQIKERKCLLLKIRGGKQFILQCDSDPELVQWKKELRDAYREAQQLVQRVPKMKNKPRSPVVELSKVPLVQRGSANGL
ARNT-TACC3 inh: disrupts binding between human ARNT and TACC3; Q9Y6A5; AlphaScreen His-ARNT PAS-B/GST-TACC3 binding, luminescence; TACC3 fragment carries E629A point mutation; inhibition, % at 9.99 µM; 390,000 compounds, 0.66% hits; AID 623870;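 active = mean inhibition of replicates at least 50% and at least half of replicates each reaching 50%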
Tn6 DDE ctr: counter-screen hit for Tn6 peptide-fibrin DD(E) binding disruption | 680 compounds, 2% hits | inhibition, % at 8.3 µM | shares compounds with DDE Tn6 FP inh | TRITC-Tn6 fluorescence polarization displacement; 0% = median of compound wells, not DMSO;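 active = inhibition above the mean of test compounds lying between the control limits plus 3 SD of those, cut at about 14% in these data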
DDE Tn6 confirm: confirmation of inhibitors of Tn6 binding to human fibrin DD(E); shares compounds with DDE Tn6 FP inh; FP displacement of TRITC-Tn6 peptide from DD(E); 0% = per-plate median of test wells; inhibition, % at 8.3 µM; 680 compounds, 10% hits;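 active = inhibition above the mean of compounds lying within the control limits plus 3 SD, cut at about 16% in these data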
A number is an active result; n = inactive; x = not tested or not shown; + = active, no number. Only some compounds are listed: those with a hit (about 1.8% of all), similar ones and a draw of the others.

SMILES	CAL PDZ FP-1	DDE Tn7 FP inh	DDE Tn6 FP inh	CAL PDZ FP-2	GRK2 aptamer HTS	ARNT-TACC3 inh	Tn6 DDE ctr	DDE Tn6 confirm
Cc1csc(SCC(=O)NCc2cccc(Cl)c2)n1	n	n	17	n	n	n	n	n
O=C(O)CCCCCNS(=O)(=O)/C=C/c1ccccc1	n	n	n	x	n	n	x	x
Cc1cc(NC(=O)c2ccc(NS(=O)(=O)c3ccc(F)cc3)cc2)no1	x	n	17	x	x	x	n	n
CC(=O)c1cccc(NC(=O)COC(=O)c2n[nH]c3ccccc23)c1	n	n	16	n	n	n	n	n
CC(Cc1c[nH]c2ccccc12)C(=O)O (stereo not drawn)	n	n	n	n	n	n	x	x
Clc1ccc(CNC2CCN(Cc3ccccc3)CC2)cc1	x	n	n	n	n	n	x	x
COC(CNC(=O)CCc1c(C)nc2c(-c3ccccc3)c(C)nn2c1C)OC	n	n	n	n	n	n	x	x
CC1(NC(=O)Nc2ccccc2)CCS(=O)(=O)C1 (stereo not drawn)	x	n	n	x	n	x	x	x
CC(C)C(Cl)=NOC(=O)Nc1ccc(S(N)(=O)=O)cc1	n	n	16	n	x	n	n	n
N#C[C@@H]1[C@H](c2ccc(C3=CCCC3)cc2)[C@H](CO)N1C(=O)Nc1ccccc1F	x	x	x	x	x	n	x	x
Cc1cc2c(N)cccc2nn1	n	n	+	x	n	n	n	18
CCCCNC(=O)CCC(=O)Nc1ccc2nc(N3CCCCC3)cc(C)c2c1	n	n	16	n	n	n	n	n
Nc1cc(C(=O)O)ccc1Nc1ccccc1	n	n	18	n	n	n	n	n
COC(=O)/C(=C/Nc1ccc(O)cc1)[N+](=O)[O-]	66	n	46	n	n	24	n	n
CCOP(=O)(c1ccc(N(C)C)cc1)C(O)c1ccccc1 (stereo not drawn)	n	n	n	n	n	n	x	x
COc1ccc2cc(C(=O)Nc3ccc(S(N)(=O)=O)cc3)sc(=O)c2c1OC	n	n	18	n	n	n	n	n
CC1(C)c2ccccc2N2CCC(=O)NC21/C=C/c1ccco1 (stereo not drawn)	n	n	17	n	n	n	n	n
COc1ccccc1N1CCN(/N=C/c2ccc(C(=O)O)cc2)CC1	n	n	17	n	n	n	n	n
O=C1c2cccc(NCCCNCCO)c2C(=O)c2cccc(NCCCNCCO)c21	n	n	21	n	x	49	n	32
O=C(N[C@@H]1CC[C@H](CCNS(=O)(=O)c2ccc(Cl)cc2)O[C@@H]1CO)c1cccc(F)c1	x	x	x	x	x	n	x	x
CCn1c(=O)c2ccccc2n2c(SCC(=O)N3CCCc4ccccc43)nnc12	n	n	15	n	n	n	n	n
O=C1CCCC/C1=C\Nc1ccc(O)cc1	x	n	27	n	n	n	n	n
Cc1nn(C)c(C)c1N1C(=O)c2cccc3c(N)ccc(c23)C1=O	n	n	19	n	n	n	n	n
O=C(CCS(=O)(=O)c1ccccc1)Nc1ccc(F)cc1F	x	n	n	x	x	x	x	x
O=C(NN=C1C2CC3CC(C2)CC1C3)c1ccncc1	n	n	n	n	n	n	x	x
SMILES	CAL PDZ FP-1	DDE Tn7 FP inh	DDE Tn6 FP inh	CAL PDZ FP-2	GRK2 aptamer HTS	ARNT-TACC3 inh	Tn6 DDE ctr	DDE Tn6 confirm
CN(C[C@@H]1[C@@H](c2ccccc2)[C@H](CO)N1C(=O)C1CCC1)C(=O)c1ccccn1	x	x	x	x	x	n	x	x
COc1ccccc1C(=O)COC(=O)C(NC(=O)Cc1ccccc1)C(C)C (stereo not drawn)	n	n	+	n	n	n	n	n
O=C1CCC/C1=C/Nc1ccc2c(c1)OCO2	n	n	21	n	n	n	n	n
CC(=O)C[C@H](O)CC(=O)[C@H]1OC(=O)CC/C=C\Cc2ccccc21	n	n	n	n	n	n	x	x
CC(=O)c1ccc(N2CCN(CN3C(=O)CC4(CCCC4)C3=O)CC2)c(F)c1	n	n	70	n	n	n	n	n
CCOC(=O)c1cccc(NC(=O)CCS(=O)(=O)c2cccc3nsnc23)c1	x	n	n	n	n	n	x	x
O=C(COc1ccc2ccccc2c1)NCCc1ccc2c(c1)OCCO2	n	n	18	n	n	n	n	n
C[C@@H]1CCCCO[C@@H](CN(C)Cc2ccccc2)[C@H](C)CN([C@H](C)CO)C(=O)c2cc(NC(=O)Nc3ccc(C(F)(F)F)cc3)ccc2O1	x	x	x	x	x	n	x	x
COCC(=O)Nc1ccc2c(c1)C(=O)N(C)[C@H]1CC[C@@H](CC(=O)NCC3CC3)O[C@@H]1CO2	x	x	x	x	x	n	x	x
O=C(N/N=C/c1ccccn1)c1ccccc1	x	n	n	n	n	n	x	x
CC(=O)N1CCSc2ccc(S(=O)(=O)NCCc3cccc(C)c3)cc21	n	n	16	n	n	n	n	n
COc1cccc(S(=O)(=O)Nc2ccc3c(c2)[C@@H]2C[C@H](CC(=O)N4CCCCC4)O[C@@H](CO)[C@@H]2O3)c1	x	x	x	x	x	n	x	x
Cc1ccc(S(=O)(=O)N(C)CC(=O)Nc2nnc(CC(C)C)s2)cc1	n	n	n	n	n	n	x	x
O=C(O)Cc1ccc(NC(=O)COc2ccc3ccccc3c2)cc1	n	n	n	n	n	n	x	x
COc1ccc(S(=O)(=O)Nc2ccc(CC#N)cc2)cc1	n	n	n	x	n	n	x	x
O=C(CCN=C1NS(=O)(=O)c2ccccc21)Nc1ccc(Cl)cc1F	n	n	n	n	n	x	x	x
NC(=O)c1ccsc1NC(=O)CCS(=O)(=O)c1ccccc1	n	n	n	n	n	n	x	x
CC(OC(=O)c1cccc([N+](=O)[O-])c1)C(=O)N1CCc2ccccc21 (stereo not drawn)	x	n	16	n	n	n	n	n
Cc1cc2ncc(S(=O)(=O)C(C)(C)C)c(N)n2n1	n	n	17	n	n	n	n	n
CCOc1ccc(CCNC(=O)Cn2c(-c3nonc3N)nc3ccccc32)cc1OCC	n	n	n	n	n	n	x	x
CC(C)C#Cc1ccc([C@H]2[C@@H](CO)N(C(=O)C3CCOCC3)[C@H]2C#N)cc1	x	x	x	x	x	n	x	x
COc1ccccc1NC(=O)c1ccccc1NC(=O)c1ccccc1C(=O)O	n	n	n	n	n	n	x	x

Screening results deposited in PubChem BioAssay by several laboratories.
